Source: ChEMBL document CHEMBL5154735, “Interaction of A3 adenosine receptor ligands with the human multidrug transporter ABCG2” (Eur J Med Chem, 2022)

Legend:
[1] = biological target: T1, Broad substrate specificity ATP-binding cassette transporter ABCG2 (Homo sapiens, UniProt Q9UNQ0); experiment: Activation of human ABCG2-mediated ATPase activity preincubated for 2 mins followed by ATP addition and measured after 20 mins by colorimetric assay
T1 sequence (Q9UNQ0 whole entry): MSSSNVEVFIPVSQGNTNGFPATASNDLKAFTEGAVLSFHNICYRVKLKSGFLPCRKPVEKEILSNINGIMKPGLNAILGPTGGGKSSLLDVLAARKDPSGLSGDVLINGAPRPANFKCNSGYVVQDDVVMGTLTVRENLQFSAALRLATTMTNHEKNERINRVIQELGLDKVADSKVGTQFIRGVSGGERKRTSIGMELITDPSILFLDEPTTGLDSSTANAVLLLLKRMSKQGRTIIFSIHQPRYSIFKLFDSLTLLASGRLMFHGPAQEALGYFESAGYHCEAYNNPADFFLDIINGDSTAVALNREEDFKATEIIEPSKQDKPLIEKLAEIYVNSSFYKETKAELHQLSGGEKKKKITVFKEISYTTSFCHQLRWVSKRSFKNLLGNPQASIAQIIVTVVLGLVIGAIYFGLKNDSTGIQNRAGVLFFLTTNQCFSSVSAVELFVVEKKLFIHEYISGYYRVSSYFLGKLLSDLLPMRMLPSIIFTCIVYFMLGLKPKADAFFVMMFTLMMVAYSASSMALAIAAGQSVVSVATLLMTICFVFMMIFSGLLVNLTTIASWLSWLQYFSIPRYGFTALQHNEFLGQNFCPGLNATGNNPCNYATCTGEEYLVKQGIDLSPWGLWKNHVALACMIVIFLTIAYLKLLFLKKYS
How it was run: (§1)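 Total membrane vesicles from High-Five insect cells expressing human ABCG2 (hypotonic lysis, differential centrifugation), 10 μg protein/tube, in MES-Tris pH 6.8 buffer with KCl, MgCl2, NaN3, EGTA, ouabain, DTT. Compound in DMSO added ± sodium orthovanadate (0.3 mM), DMSO control. Preincubated 2 min at 37°C, then 5 mM ATP, 20 min. SDS stop, Pi measured colorimetrically. Three independent experiments in duplicate, mean ± SE.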

Adenosine receptor A3 [2] = biological target: T2, Adenosine receptor A3 (Homo sapiens, UniProt P0DMS8); experiment: Binding affinity towards human adenosine A3 receptor
T2 sequence (P0DMS8 whole entry): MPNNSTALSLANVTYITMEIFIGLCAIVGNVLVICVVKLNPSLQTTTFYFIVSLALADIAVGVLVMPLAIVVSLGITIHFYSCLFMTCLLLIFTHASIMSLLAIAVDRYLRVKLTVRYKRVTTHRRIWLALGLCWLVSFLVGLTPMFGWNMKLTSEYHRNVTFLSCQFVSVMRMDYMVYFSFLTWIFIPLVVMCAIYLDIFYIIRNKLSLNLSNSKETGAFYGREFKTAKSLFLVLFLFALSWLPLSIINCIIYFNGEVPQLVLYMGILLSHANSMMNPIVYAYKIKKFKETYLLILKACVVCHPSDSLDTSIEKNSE

ABCG2 [3] = biological target: T3, ABCG2 (Homo sapiens, UniProt Q9UNQ0); experiment: Inhibition of human ABCG2 in human R5 cells assessed as inhibition of mitoxantrone efflux at 10 uM measured by flow cytometric analysis relative to control; type: cell-based; settings: probe mitoxantrone
T3 sequence (Q9UNQ0 whole entry): T1 sequence (Q9UNQ0 whole entry)
How it was run: (§2)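 HEK293 cells transfected with full-length ABCG2 (R-5) or empty pcDNA vector, grown in MEM with 10% FBS and 2 mg/ml G418. Cells incubated in IMDM with 5% FBS, 5 μM mitoxantrone (final) ± compound, 37°C for 45 min. Washed in cold IMDM, resuspended in cold PBS with 1% BSA, read by flow cytometry.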

[4] = biological target: T1, Broad substrate specificity ATP-binding cassette transporter ABCG2; experiment: Inhibition of human ABCG2 in human R5 cells assessed as inhibition of mitoxantrone efflux measured by flow cytometric analysis; type: cell-based; how it was run: as §2
ABCG2 [5] = biological target: T3, ABCG2; experiment: Activation of human ABCG2-mediated ATPase activity preincubated for 2 mins followed by ATP addition at 100 nM and measured after 20 mins by colorimetric assay relative to control; settings: read-out: Activity; how it was run: as §1
Adenosine receptor A3 [6] = biological target: T4, Adenosine receptor A3 (Mus musculus, UniProt Q61618); experiment: Binding affinity towards mouse adenosine A3 receptor
T4 sequence (Q61618 whole entry): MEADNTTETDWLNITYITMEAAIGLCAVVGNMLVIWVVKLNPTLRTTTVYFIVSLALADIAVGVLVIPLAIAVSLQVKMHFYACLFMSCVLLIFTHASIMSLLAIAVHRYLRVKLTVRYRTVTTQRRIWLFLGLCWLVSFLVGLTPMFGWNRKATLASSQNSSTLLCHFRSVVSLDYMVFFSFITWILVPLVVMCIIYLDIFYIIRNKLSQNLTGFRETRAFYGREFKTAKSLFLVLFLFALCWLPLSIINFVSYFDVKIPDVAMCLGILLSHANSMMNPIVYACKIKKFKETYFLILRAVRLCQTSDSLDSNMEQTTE

ABCG2 [7] = biological target: T3, ABCG2; experiment: Activation of human ABCG2-mediated ATPase activity preincubated for 2 mins followed by ATP addition at 10 uM and measured after 20 mins by colorimetric assay relative to control; settings: read-out: Activity; how it was run: as §1
ABCG2 [8] = biological target: T3, ABCG2; experiment: Effect on human ABCG2 transporter preincubated for 2 mins followed by ATP addition assessed as basal ATPase activity at 2.5 uM and measured after 20 mins by colorimetric assay relative to control; settings: read-out: Activity; how it was run: as §1
ABCG2 [9] = biological target: T3, ABCG2; experiment: Effect on human ABCG2 transporter preincubated for 2 mins followed by ATP addition assessed as basal ATPase activity at 10 uM and measured after 20 mins by colorimetric assay relative to control; settings: read-out: Activity; how it was run: as §1
ABCG2 [10] = biological target: T3, ABCG2; experiment: Activation of human ABCG2-mediated ATPase activity preincubated for 2 mins followed by ATP addition at 2.5 uM and measured after 20 mins by colorimetric assay relative to control; settings: read-out: Activity; how it was run: as §1
ABCG2 [11] = biological target: T3, ABCG2; experiment: Inhibition of human ABCG2-mediated ATPase activity preincubated for 2 mins followed by ATP addition at 10 uM and measured after 20 mins by colorimetric assay relative to control; how it was run: as §1
[12] = biological target: T1, Broad substrate specificity ATP-binding cassette transporter ABCG2; experiment: Inhibition of human ABCG2-mediated ATPase activity preincubated for 2 mins followed by ATP addition and measured after 20 mins by colorimetric assay; how it was run: as §1
ABCG2 [13] = biological target: T3, ABCG2; experiment: Inhibition of human ABCG2-mediated ATPase activity preincubated for 2 mins followed by ATP addition at 2.5 uM and measured after 20 mins by colorimetric assay relative to control; how it was run: as §1
ABCG2 [14] = biological target: T3, ABCG2; experiment: Activation of human ABCG2-mediated ATPase activity preincubated for 2 mins followed by ATP addition at 5 uM and measured after 20 mins by colorimetric assay relative to control; settings: read-out: Activity; how it was run: as §1
ABCG2 [15] = biological target: T3, ABCG2; experiment: Activation of human ABCG2-mediated ATPase activity preincubated for 2 mins followed by ATP addition at 0.5 uM and measured after 20 mins by colorimetric assay relative to control; settings: read-out: Activity; how it was run: as §1

COc1cc(CCNC2=NC(C#Cc3ccc(Cl)s3)=NC3=NC=NC32)ccc1O (stereo not given)
EC50 [1]: 13.2 nM
Ki (Adenosine receptor A3 [2]): 6820 nM
inhibition at 10 µM (ABCG2 [3]): 110%
IC50 [4]: 4980 nM
activity at 20 min, 0.1 µM (ABCG2 [5]): 111%

CCOC(=O)C12CC1[C@@H](n1ccc3c(NCCc4ccccc4)nc(C#Cc4ccccc4)nc31)[C@H](O)[C@@H]2O (single isomer, unassigned)
EC50 [1]: 13.2 nM
inhibition at 10 µM (ABCG2 [3]): 92.6%
IC50 [4]: 440 nM
Ki (Adenosine receptor A3 [6]): > 10000 nM
activity at 20 min, 0.1 µM (ABCG2 [5]): 77.3%

CNC(=O)C12CC1[C@@H](n1cnc3cnc(C#Cc4ccc(F)c(F)c4)nc31)[C@H](O)[C@@H]2O (single isomer, unassigned)
activity at 20 min, 10 µM (ABCG2 [7]): 64.2%
activity at 20 min, 2.5 µM (ABCG2 [8]): ≤ 30%

CNC(=O)C12CC1[C@@H](n1cnc3c(NCc4cccc(Cl)c4)nc(C#Cc4cccc(Cl)c4)nc31)[C@H](O)[C@@H]2O (single isomer, unassigned)
activity at 20 min, 10 µM (ABCG2 [9]): ≤ 30%
activity at 20 min, 2.5 µM (ABCG2 [10]): 49.3%

CNC(=O)C12CC1[C@@H](n1cnc3c(NCc4cccc(Cl)c4)nc(C#Cc4ccccc4)nc31)[C@H](O)[C@@H]2O (single isomer, unassigned)
activity at 20 min, 10 µM (ABCG2 [9]): ≤ 30%
activity at 20 min, 2.5 µM (ABCG2 [10]): 51.3%

OCC12CC1[C@@H](n1cnc3c(NCc4cccc(-n5cc(-c6ccc(F)c(F)c6)nn5)c4)nc(C#Cc4ccc(F)cc4)nc31)[C@H](O)[C@@H]2O (single isomer, unassigned)
activity at 20 min, 2.5 µM (ABCG2 [8]): ≤ 30%
activity at 20 min, 10 µM (ABCG2 [9]): ≤ 30%

CNC(=O)C12CC1[C@@H](n1cnc3c(NCc4cccc(-n5cc(-c6ccc(F)c(F)c6)nn5)c4)nc(C#Cc4ccc(F)cc4)nc31)[C@H](O)[C@@H]2O (single isomer, unassigned)
inhibition at 10 µM (ABCG2 [3]): 102%
inhibition at 20 min, 10 µM (ABCG2 [11]): 74.7%
IC50 [12]: 2590 nM
inhibition at 20 min, 2.5 µM (ABCG2 [13]): 54.4%

CNC(=O)C12CC1[C@@H](n1cnc3c(NCc4cccc(-n5cc(-c6ccc(F)c(F)c6)nn5)c4)nc(C#Cc4ccc(F)c(F)c4)nc31)[C@H](O)[C@@H]2O (single isomer, unassigned)
inhibition at 10 µM (ABCG2 [3]): 92.5%
IC50 [12]: 2570 nM
inhibition at 20 min, 2.5 µM (ABCG2 [13]): 43.5%

CNC(=O)C12CC1[C@@H](n1cnc3c(NCc4cccc(-n5cc(-c6ccc(F)c(F)c6)nn5)c4)nc(C#Cc4ccc(C(F)(F)F)cc4)nc31)[C@H](O)[C@@H]2O (single isomer, unassigned)
inhibition at 20 min, 10 µM (ABCG2 [11]): 44.5%
activity at 20 min, 2.5 µM (ABCG2 [8]): ≤ 30%

OCC12CC1[C@@H](n1cnc3c(NCc4cccc(-n5cc(-c6ccc(F)c(F)c6)nn5)c4)nc(C#Cc4ccc(F)c(F)c4)nc31)[C@H](O)[C@@H]2O (single isomer, unassigned)
activity at 20 min, 2.5 µM (ABCG2 [8]): ≤ 30%
activity at 20 min, 10 µM (ABCG2 [9]): ≤ 30%

CNC(=O)C12CC1[C@@H](n1cnc3c(NC4CC4c4ccc(F)c(F)c4)nc(C#Cc4cccc(F)c4)nc31)[C@H](O)[C@@H]2O (single isomer, unassigned)
EC50 [1]: 16 nM
inhibition at 10 µM (ABCG2 [3]): 100%
activity at 20 min, 10 µM (ABCG2 [7]): 46.7%
activity at 20 min, 2.5 µM (ABCG2 [10]): 111%

CCOC(=O)C12CC1[C@@H](n1ccc3c(NCCCc4ccc(OC)c(O)c4)nc(C#Cc4ccc(Cl)s4)nc31)[C@H](O)[C@@H]2O (single isomer, unassigned)
EC50 [1]: 24.3 nM
Ki (Adenosine receptor A3 [2]): ≥ 99 nM
inhibition at 10 µM (ABCG2 [3]): 109%
IC50 [4]: 600 nM
activity at 20 min, 0.1 µM (ABCG2 [5]): 74.2%

CNC(=O)C12CC1[C@@H](n1cnc3c(NCc4cccc(-n5cc(-c6ccc(F)c(F)c6)nn5)c4)nc(C#Cc4cc(F)cc(F)c4)nc31)[C@H](O)[C@@H]2O (single isomer, unassigned)
inhibition at 20 min, 10 µM (ABCG2 [11]): 49.4%
inhibition at 20 min, 2.5 µM (ABCG2 [13]): 44.7%

CNC(=O)C12CC1[C@@H](n1cnc3c(C)nc(C#Cc4ccc(F)c(F)c4)nc31)[C@H](O)[C@@H]2O (single isomer, unassigned)
Ki (Adenosine receptor A3 [2]): ≥ 99 nM
activity at 20 min, 10 µM (ABCG2 [7]): 72.6%
activity at 20 min, 2.5 µM (ABCG2 [10]): 49.6%

CNC(=O)C12CC1[C@@H](n1cnc3c(NCc4cccc(Cl)c4)nc(C#Cc4ccc(F)c(F)c4)nc31)[C@H](O)[C@@H]2O (single isomer, unassigned)
EC50 [1]: 80 nM
inhibition at 10 µM (ABCG2 [3]): 99.2%
activity at 20 min, 5 µM (ABCG2 [14]): 56.8%
activity at 20 min, 0.5 µM (ABCG2 [15]): 74.4%

CNC(=O)C12CC1[C@@H](n1cnc3c(NCc4cccc(Cl)c4)nc(C#Cc4ccc(F)cc4)nc31)[C@H](O)[C@@H]2O (single isomer, unassigned)
activity at 20 min, 10 µM (ABCG2 [7]): 49.3%
activity at 20 min, 2.5 µM (ABCG2 [10]): 60.3%

CNC(=O)C12CC1[C@@H](n1cnc3c(NCc4cccc(-n5cc(-c6ccc(F)c(F)c6)nn5)c4)nc(C#Cc4ccc(F)cc4F)nc31)[C@H](O)[C@@H]2O (single isomer, unassigned)
inhibition at 20 min, 10 µM (ABCG2 [11]): 57.1%
activity at 20 min, 2.5 µM (ABCG2 [8]): ≤ 30%

CNC(=O)C12CC1[C@@H](n1cnc3c(NCc4cccc(-n5cc(-c6ccc(F)c(F)c6)nn5)c4)nc(C#Cc4cc(F)c(F)c(F)c4)nc31)[C@H](O)[C@@H]2O (single isomer, unassigned)
inhibition at 10 µM (ABCG2 [3]): 105%
inhibition at 20 min, 10 µM (ABCG2 [11]): 48.9%
IC50 [12]: 4010 nM
inhibition at 20 min, 2.5 µM (ABCG2 [13]): 38.9%
